This is an account of results in ChEMBL document CHEMBL3817734, “Structure-activity relationships of vanillic acid ester analogs in inhibitory effect of antigen-mediated degranulation in rat basophilic leukemia RBL-2H3 cells” (Bioorg Med Chem Lett, 2016).

Activity calls are given as the source filed them. The rule behind the calls is not given here.

In data set [1] the test system is RBL-2H3. Briefly: Anti-allergic activity in RBL2H3 cells assessed as inhibition of anti-DNP-IgE-induced degranulation at 30 to 300 uM incubated for 20 mins followed by DNP-labeled human serum albumin addition measured after 1 hr by beta-hexosaminidase release assay. The data set is classed as functional, cell-based. As to conditions: Rattus norvegicus. The gist of the method:
(§1)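 DNP-IgE-sensitized RBL-2H3 cells were pretreated with test samples for 20 min, with 75 μM oxatomide as positive control, then stimulated with DNP-HSA for 1 h. Degranulation was read as β-hexosaminidase release. Compounds were dissolved in culture medium containing cyclodextrin (CD). Data are the mean of three independent cultures ± SD, compared with control by Dunnett's test.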

Data set [2] deals with RBL-2H3. Briefly: Anti-allergic activity in RBL2H3 cells assessed as inhibition of anti-DNP-IgE-induced degranulation at 100 to 1000 uM incubated for 20 mins followed by DNP-labeled human serum albumin addition measured after 1 hr by beta-hexosaminidase release assay. It counts as functional, cell-based. The conditions noted are these: Rattus norvegicus. The gist of the method: as §1

Data set [3] is described as follows: Drug level in RBL2H3 cells treated with ferulic acid. The data set is classed as ADME, cell-based. The conditions noted are these: rat, rbl-2h3.
Data set [4] deals with RBL-2H3. Briefly: Anti-allergic activity in RBL2H3 cells assessed as inhibition of anti-DNP-IgE-induced degranulation incubated for 20 mins followed by DNP-labeled human serum albumin addition measured after 1 hr by beta-hexosaminidase release assay. It counts as functional, cell-based. As to conditions: Rattus norvegicus. In outline: as §1
A short description of data set [5]: Drug metabolism in RBL2H3 cells assessed as vanillin and vanillic acid formation. The data set is classed as ADME, cell-based. As to conditions: rat, rbl-2h3.
Data set [6] is described as follows: Drug level in RBL2H3 cells treated with butyl vanillate assessed as esterase-mediated compound formation. As to conditions: rat, rbl-2h3. It counts as ADME, cell-based.
Data set [7] in a line: Cytotoxicity in RBL2H3 cells. As to conditions: rat, rbl-2h3. The data set is classed as cell-based.
A short description of data set [8]: Solubility of compound in water. The conditions noted are these: buffer. The data set is classed as physicochemical.
Data set [9] is described as follows: Drug metabolism in RBL2H3 cells assessed as esterase-mediated vanillic acid formation. It counts as ADME, cell-based. As to conditions: rat, rbl-2h3.
A short description of data set [10]: Drug metabolism in RBL2H3 cells assessed as esterase-mediated butanol formation. The conditions noted are these: rat, rbl-2h3. The data set is classed as ADME, cell-based.
Data set [11] can be described thus: Increase in anti-DNP-IgE-induced degranulation in RBL2H3 cells incubated for 20 mins followed by DNP-labeled human serum albumin addition measured after 1 hr by beta-hexosaminidase release assay. It counts as cell-based. The conditions noted are these: rat, rbl-2h3, 1 h. The gist of the method: as §1
Data set [12] relates to RBL-2H3. Briefly: Anti-allergic activity in RBL2H3 cells assessed as inhibition of anti-DNP-IgE-induced degranulation at 1000 uM incubated for 20 mins followed by DNP-labeled human serum albumin addition measured after 1 hr by beta-hexosaminidase release assay. The data set is classed as functional, cell-based. The conditions noted are these: Rattus norvegicus. In outline: as §1

A word on the IC50: it is the midpoint of a concentration-inhibition curve.

For the molecule `CCCCOC(=O)c1ccc(OC)cc1`, the inhibition entry in the data set on RBL-2H3 [1] is “inactive”.

For the molecule `COc1cc(C=O)ccc1O` [VANILLIN], the inhibition entry in the data set with RBL-2H3 [2] is “inactive”. For the same molecule, the Drug metabolism result in data set [3] is on record as “metabolite_detected”.

`CCCCOC(=O)c1cccc(OC)c1`: in the data set with RBL-2H3 [1], the inhibition result was “inactive”.

On to `CCCOC(=O)Cc1ccc(O)c(OC)c1`, for which the inhibition result in the data set with RBL-2H3 [1] was “inactive”.

With `CCOC(=O)CCc1ccc(O)c(OC)c1`, the inhibition result in the data set on RBL-2H3 [1] was “inactive”.

As to `CCCCOC(=O)c1ccccc1`, the inhibition result with RBL-2H3 [1] is “inactive”.

As to `COc1cc(C(=O)OC(C)C)ccc1O`, in the data set on RBL-2H3 [4], the IC50 came to 415 µM.

For the molecule `CCCCOC(=O)c1ccc(OC)c(O)c1`, in the data set on RBL-2H3 [1], the inhibition entry is “Active”.

Consider `COc1cc(/C=C/C(=O)O)ccc1O` [FERULATE], for which the inhibition entry with RBL-2H3 [4] was “Active”. In addition, the Drug metabolism entry in data set [5] is on record as “metabolite_detected”.

In the case of `CCCCOC(=O)c1cccc(O)c1`, the inhibition entry in the data set with RBL-2H3 [1] is “Active”.

`CCCOC(=O)c1ccc(O)c(OC)c1`: in the data set on RBL-2H3 [4], the 50% inhibitory concentration (IC50) is 294 µM.

Consider `COc1cc(C(=O)O)ccc1O` [VANILLIC ACID], for which the inhibition entry with RBL-2H3 [2] was “inactive”. Moreover, the Drug metabolism entry in data set [3] and in data set [6] was “metabolite_detected” each time.

On to `CCCCOC(=O)c1ccc(O)c(OC)c1`, for which, in the data set on RBL-2H3 [4], the IC50 came to 198 µM. For the same molecule, in data set [7], the Activity entry was “Non-toxic”. For the same molecule, the solubility result in [8] is reported as “soluble”. Besides, the Drug metabolism result in data set [9] and in [10] was “metabolite_detected” throughout.

As for `CCCCOC(=O)c1ccc(O)cc1`, in the data set on RBL-2H3 [1], the inhibition result was “Active”.

Regarding `CCCCCCCCOC(=O)c1ccc(O)c(OC)c1`, the Activity entry in data set [7] and in data set [11] was “Toxic” throughout.

As for `COC(=O)c1ccc(O)c(OC)c1` [METHYL VANILLATE], in the data set with RBL-2H3 [4], the concentration for half-maximal inhibition (IC50) is 640 µM. For the same molecule, the inhibition entry in the data set with RBL-2H3 [12] was “Active”.
